This passage reports inhibition results from PubChem BioAssay AID624466 (The Scripps Research Institute Molecular Screening Center, 2012).

Screen size: about 360,000 compounds; about 5,400 (1.5%) were called active. This is one part of a sample in which actives are shown more often than they occur. A number with no mark means an inactive call.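 How the source made its calls: active means inhibition above a per-plate cutoff, the mean inhibition of test compounds on that plate plus 3 SD (cut at about 49% in these data); inactive means the rest.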

The target of this test is Trace amine-associated receptor 1 (Homo sapiens) (UniProt Q96RJ0). Put plainly: human TAAR1 antagonists, primary screen, Fluo-8 calcium fluorescence, CHO RD-HGA16 cells (AID 624466).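 Further: 0% = DMSO plus EC80 beta-PEA response and 100% = DMSO alone without agonist.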 The following applies: CHO RD-HGA16 TAAR1, Fluo-8 calcium fluorescence, antagonist; at 3 µM; active compounds read high. Put shortly: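 Test system: hTAAR1-expressing CHO RD-HGA16 cells, Gα16-coupled; Probe or stimulus: EC80 β-phenethylamine stimulus; Compound dosing: single nominal final test compound concentration of 3 µM; Timing: 140 s kinetic read after compound, 140 s after agonist; Signal: Fluo-8 calcium-sensitive fluorescence; Measure: % inhibition of agonist calcium response; Controls: DMSO and EC80 PEA controls.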
Sequence of Trace amine-associated receptor 1 (Homo sapiens) (Q96RJ0 whole entry, looked up, the tested form may be a part): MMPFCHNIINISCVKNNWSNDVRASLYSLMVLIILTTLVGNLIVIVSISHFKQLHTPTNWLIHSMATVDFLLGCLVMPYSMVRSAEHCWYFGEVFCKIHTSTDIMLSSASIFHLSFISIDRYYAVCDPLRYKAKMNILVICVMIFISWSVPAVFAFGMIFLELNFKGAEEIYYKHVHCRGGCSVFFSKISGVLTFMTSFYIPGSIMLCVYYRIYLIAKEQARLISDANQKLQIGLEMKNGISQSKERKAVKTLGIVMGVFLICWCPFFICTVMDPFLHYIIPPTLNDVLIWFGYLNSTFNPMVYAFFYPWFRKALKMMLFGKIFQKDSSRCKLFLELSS
Consider `O=C(N/N=C/c1ccc(OCC2COCCO2)cc1)c1ccc(Br)cc1` (stereo not drawn), for which the inhibition is 18.2%.

Regarding `Cc1ccc(NC(=O)COc2coc(CN3CCc4ccccc4C3)cc2=O)cc1Cl`, the inhibition was -6.95%.

In the case of `CC(C)(C)c1ccc(S(=O)(=O)NCC2CCN(C(=O)C(=O)c3cc4ccccc4o3)CC2)cc1`, the inhibition is 3.67%.

On to `c1ccc(CSCCc2ccncc2)cc1`, for which the inhibition is 5.41%.

Regarding `CCCn1nc(NS(=O)(=O)c2ccc(F)cc2)c2cc3ccccc3nc21`, the inhibition is 9.03%.

As for `COc1ccccc1-c1ccc([C@@H]2C[C@H]3[C@H](CON3C)CN2S(=O)(=O)c2cc(Cl)cc(Cl)c2)cc1`, the inhibition is -24.5%.

Take `Cc1cc(C)n2c(Nc3c(C)cccc3C)c(CCc3ccccc3)nc2n1`: the inhibition was 5.85%.

For `C[C@@H]1CN([C@H](C)CO)S(=O)(=O)c2ccc(C#C[C@@H](C)O)cc2O[C@@H]1CN(C)Cc1ccc(-c2ccccc2)cc1`, the inhibition is -12.7%.

Turning to `COc1ccc(-c2nc3cnccn3c2NC(C)(C)CC(C)(C)C)cc1O`, the inhibition was 48.6% (active).

Turning to `CCCCCCN1CCN(C2CN(Cc3cn(Cc4ccc(F)cc4)nn3)S(=O)(=O)C2)CC1` (stereo not drawn), the inhibition is -26.8%.

In the case of `O=C(CSc1nc2[nH]c(=O)[nH]c(=O)c2s1)Nc1cccc(F)c1`, the inhibition was -17.1%.

Regarding `CCOc1ccc2[nH]c(=O)c(CN(CCCO)S(=O)(=O)c3ccc(F)cc3)cc2c1`, the inhibition is 28.9%.

For the compound `CCCNS(=O)(=O)c1ccc(CCC(=O)N2CCCC2)cc1`, the inhibition is -0.2%.

As for `O=C(NCCN1CCOCC1)c1ccc(/C=C2\Sc3ccccc3N(Cc3ccc(F)cc3)C2=O)cc1`, the inhibition is 70.2% (active).

On to `CC(C)(C)OC(=O)NCCCCCNC(=O)c1nc[nH]c1C(=O)NCc1ccccc1`, for which the inhibition is 60% (active).

In the case of `Cc1cccc(C)c1NC(=O)CNC(=O)Cc1ccc(Br)cc1`, the inhibition was -2.34%.

In the case of `CCN1CCN(C(=O)c2cc3cc4ccc(OC)cc4nc3s2)CC1`, the inhibition is 0.15%.

Turning to `CSCCC(NC(=O)COc1ccccc1)C(=O)OCCOc1ccc(F)cc1` (stereo not drawn), the inhibition was 37.1%.

Take `CCCCNc1cccc2c1S(=O)(=O)N[C@@H](C)CO2`: the inhibition was 4.47%.

As to `O=C(c1cc(-c2ccc(Cl)s2)nc2ccccc12)N1CCOCC1`, the inhibition is 23.2%.

On to `CC(C)(C)n1nc(C2CC2)c(Br)c1NC(=O)c1ccccc1F`, for which the inhibition is -16.1%.

Regarding `C/C(=N/Nc1nc(-c2ccccc2)c(CC(=O)O)s1)c1ccccc1`, the inhibition is 24.8%.

With `CC(Oc1ccc2ccccc2c1)C(=O)NNC(=S)NC(=O)c1ccco1` (stereo not drawn), the inhibition was 61.9% (active).

With `N#C/C(=C/c1ccc(N2CCCCC2)o1)C(=O)NCCc1c[nH]c2ccccc12`, the inhibition is 57.6% (active).

Consider `CCOc1cccc(OCCCOc2cccc3cccnc23)c1`, for which the inhibition was -11%.

`COc1ccc(Nc2ncc(F)c(N3CCOCC3)n2)cc1`: the inhibition is 7.62%.

On to `COc1ccc(-c2nc3cnccn3c2NC2CCCCC2)cc1-c1cccc(Cl)c1`, for which the inhibition was -50.3%.

In the case of `Cc1cccc(C)c1NC(=O)CNC(=O)C1CCCC1`, the inhibition is 100% (active).

Regarding `Cc1ccc(C(=O)N2CC(=O)Nc3ccccc32)o1`, the inhibition is -3.59%.

On to `CCOc1ncccc1C(=O)OCC(=O)c1c[nH]c2ccccc12`, for which the inhibition is 42%.

Consider `Cc1ccc(C)c(CN2CCC(CNC(=O)C3CCCN(c4ncnc5c4nc4n5CCCCC4)C3)CC2)c1` (stereo not drawn), for which the inhibition was -10.2%.

Consider `Cc1ccc2c(c1)N(CC(=O)NCCc1ccc(Cl)cc1)C(=O)c1cccnc1O2`, for which the inhibition was 64.2% (active).

As to `CN(c1ccccc1)S(=O)(=O)c1ccc(NC(=O)COc2ccccc2)cc1`, the inhibition is 40.2%.

Turning to `CCOc1ccc(NC(=O)N2CC=C(n3c(=O)[nH]c4ccccc43)CC2)cc1`, the inhibition was 62% (active).

Turning to `O=C(CSc1nc(-c2ccco2)cc(C(F)(F)F)n1)NCc1cccs1`, the inhibition is 58.2% (active).

Regarding `COCCn1c(C)cc(C(=O)CSc2nnc(C3CC3)n2C2CC2)c1C`, the inhibition was 10.2%.

Turning to `S=C(Nc1ccc(Br)cc1Cl)NC1CCN(Cc2ccccc2)CC1`, the inhibition is 0.09%.

Consider `CC(C)CC(=O)NC(=S)NCc1ccccc1`, for which the inhibition is -16.9%.

In the case of `Cn1c(=O)c2c(ncn2CC(=O)N/N=C/c2cn[nH]c2-c2ccc(F)cc2)n(C)c1=O`, the inhibition was 2.24%.

As for `Cc1ccc(-c2noc(CNC(=O)c3ccoc3C)n2)cc1`, the inhibition is -42.9%.

Consider `Cc1cc(Br)ccc1NC(=O)c1sc2ncn(CC(=O)N3CCN(c4ccccn4)CC3)c(=O)c2c1C`, for which the inhibition was 12%.

In the case of `O=c1c2cc(-c3ccccc3)sc2nc2n1N=C(c1cccs1)CS2`, the inhibition was -11.2%.

On to `O=C(NCc1ccc2c(c1)OCO2)c1sccc1Br`, for which the inhibition is -7.07%.

As to `O=C1NC[C@H](Cc2ccc(O)cc2)N(C[C@@H]2CCCN2C[C@H](Cc2ccccc2)N2C[C@H](Cc3ccccc3)N(CC3CCCCC3)C(=O)C2=O)C1=O`, the inhibition was -20.1%.

For `CCCCNC(=O)C[C@@H]1C[C@@]2(C(=O)OC)CC(C)(C)CC=C2N(Cc2ccco2)C1=O`, the inhibition was -0.44%.

In the case of `COCCNC(=O)C1C(=O)Nc2ccccc2C(=O)N1c1ccc2c(c1)OCCO2` (stereo not drawn), the inhibition was -30.9%.

For the compound `CSC(=S)N/N=C/c1c[nH]c2ccccc12`, the inhibition was 88.6% (active).

For `O=C(Nc1ccon1)c1nc[nH]c1C(=O)NCc1ccccc1`, the inhibition was -5.83%.

As to `Fc1ccc(NC(=S)N2CCc3[nH]c4ccccc4c3C2)cc1`, the inhibition is 60.8% (active).

`CCOC(=O)c1sc(=NC(=O)c2ccc(Br)cc2)n(C)c1C`: the inhibition was -21.9%.

Regarding `CN(C)C1CN(Cc2cn(Cc3ccccc3)nn2)S(=O)(=O)C1` (stereo not drawn), the inhibition is -30.8%.

For the compound `Cc1ccc(N/C(N)=N/c2nc(C(F)(F)F)cc(C(F)(F)F)n2)cc1`, the inhibition is 1.49%.

Regarding `COc1ccc(C(=O)Oc2ccc(-c3nnco3)cc2)cc1S(=O)(=O)N1CCOCC1`, the inhibition is 60.2% (active).

`CN(CC(=O)O)S(=O)(=O)c1ccc2oc3ccccc3c2c1`: the inhibition is -5.94%.

Take `CCNC(=O)c1cc2c(c(-c3cccc(-c4cncnc4)c3)n1)[C@H](CCO)N(C(C)=O)C2`: the inhibition was -0.11%.

`COc1cc(C#Cc2ccc3cc(CCCO)oc(=O)c3c2)cc(OC)c1`: the inhibition is 26.9%.

In the case of `CSc1ccc(/C=N/NC(=O)c2cccc(Cl)c2)cc1`, the inhibition was 8.63%.

As for `CSc1ccccc1C(=O)OCC(=O)N1CCN(C(C)=O)CC1`, the inhibition is -1.96%.

In the case of `COc1cccc(OCc2cc(/C=N/NC(=O)c3nc(Cl)c(Cl)c(N)c3Cl)ccc2OC)c1`, the inhibition is -5%.

Take `Cc1ccc(C)c(N2CCN(C(=O)CCCn3c(=O)c4cccn4c4cccnc43)CC2)c1`: the inhibition was 26%.

For the compound `Cc1[nH]c2ccccc2c1CC(=O)Nc1ccc(Nc2cccnc2)c(-c2cccc(Cl)c2)c1`, the inhibition is -0.4%.

Regarding `CCCCOCCCNC(=O)C[C@@H]1C[C@@]2(C(=O)OCC)CCCC=C2N(CCC2=CCCCC2)C1=O`, the inhibition is -7.17%.

For the compound `Cc1onc(-c2ccccc2Cl)c1C(=O)OCc1nnc(-c2ccccc2)o1`, the inhibition is 14.8%.

Turning to `CN(C(=O)c1cccc(OC2CCN(S(=O)(=O)N(C)C)CC2)c1)C1CCOC1` (stereo not drawn), the inhibition is -15.9%.

Take `Cc1ccc(O)c(NC(=S)NC(=O)COc2ccc(Br)cc2)c1`: the inhibition is 98.5% (active).

Regarding `Cc1noc(C)c1S(=O)(=O)N(CC(=O)NCc1ccc(Cl)cc1)c1ccc2c(c1)OCO2`, the inhibition was -0.54%.

For the compound `O=C(NNS(=O)(=O)c1ccc(F)cc1)C1CCCCC1`, the inhibition was -20.9%.

With `CCN(CC(=O)NCc1ccco1)S(=O)(=O)c1ccc(F)cc1`, the inhibition was -11.9%.

Turning to `CC(C)N1C(=O)c2ccccc2NC(=O)C1C(=O)NCc1cccs1` (stereo not drawn), the inhibition is -8.37%.

In the case of `CCCCn1c(SCC(=O)N2CCC(C(=O)OCC)CC2)nc2cc(S(N)(=O)=O)ccc21`, the inhibition is -5.42%.

For the compound `COc1ccccc1N1CC(C(=O)NCCN2C(=O)S/C(=C\c3cccnc3)C2=O)CC1=O` (stereo not drawn), the inhibition was -4.74%.

On to `CN(CC(=O)Nc1ccccc1Cl)C(=O)c1ccccc1SCC(=O)N1CCCC1`, for which the inhibition is -6.53%.

Take `CCN(CC(=O)Nc1c(F)cccc1F)C(=O)Cc1cccs1`: the inhibition was -22.6%.

Turning to `COc1ccc2nc3n(c(=O)c2c1)-c1ccc(Cl)cc1C(=O)NC3Cc1ccccc1` (stereo not drawn), the inhibition is 25.3%.

With `COc1ccc(C2CC(=O)Oc3ccc(C(C)(C)C)cc32)cc1` (stereo not drawn), the inhibition is 52.5% (active).

Take `CCOC(=O)C1=C(NC(=S)NC(=O)c2ccccc2)c2ccccc2CC1(C)C`: the inhibition is 59.3% (active).

`O=C(COC(=O)c1c2c(nc3ccccc13)CCCC2)c1ccc(Br)s1`: the inhibition is 49% (active).

`COc1cccc(NC(=O)[C@H](Cc2c[nH]c3ccccc23)NC(=O)[C@@H]2Cc3ccccc3CN2)c1`: the inhibition was 49.5% (active).

On to `CC1Cc2[nH][nH]c(=O)c2C(C2CCCC2)O1` (stereo not drawn), for which the inhibition is 2.81%.

Regarding `O=C(COc1ccc(Cl)cc1)NC(=S)Nc1ccccc1N1CCOCC1`, the inhibition was -2.14%.

Turning to `Cn1nccc1/C=N\NC(=O)c1ccc(Cl)cc1`, the inhibition is -23%.

Take `COc1cc(NC(=O)C2=CC(c3ccco3)=NS(=O)(=O)N2C)cc(OC)c1OC`: the inhibition was -8.05%.

Turning to `O=C(CCNC(=O)Cn1ccc2ccccc2c1=O)NCCC1=CCCCC1`, the inhibition was -24.7%.
